This is an account of results in ChEMBL document CHEMBL1157424, “Alisiaquinones and alisiaquinol, dual inhibitors of Plasmodium falciparum enzyme targets from a New Caledonian deep water sponge” (J Nat Prod, 2008).

Calls of active or inactive are those of the source. The calls are words filed in the database; no cut-off is given here.

For series [1], the system named is Plasmodium falciparum. Briefly: Antiplasmodial activity against chloroquine-resistant Plasmodium falciparum FcM29 by [3H]hypoxanthine uptake. The format is functional, organism-based. The method, boiled down:
(§1)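 Parasites kept in continuous culture per Trager and Jensen (modified) and synchronized every 48 h by 5% D-sorbitol lysis. Growth was read as [3H]hypoxanthine incorporation by the modified Desjardins method.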

Series [2] can be described thus: Selectivity index ratio of IC50 for human MCF7 cells to IC50 for chloroquine-sensitive Plasmodium falciparum F32. The format is functional. The gist of the method: (§2)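 The ratio compares the MCF-7 IC50 with the parasite IC50. MCF-7 cells were grown in DMEM with 2 mM L-glutamine and 10% FCS at 37 °C, 5% CO2, and used in exponential growth. They were seeded at 200 000 cells/mL; after 24 h, compounds were added at 0.01–100 µg/mL. Viability was read by [3H]hypoxanthine incorporation and IC50 taken graphically from the curves. Parasite IC50s came from the [3H]hypoxanthine incorporation assay on synchronized cultures.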

In series [3] the test system is Plasmodium falciparum. Briefly: Inhibition of Plasmodium falciparum Pfnek1 at 50 uM. The gist of the method: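 Kinase reaction in 20 mM Tris/HCl pH 7.5 with 20 mM MgCl2, 2 mM MnCl2, 0.25 µCi [γ-33P]ATP and 5 µg myelin basic protein as substrate. Compounds were tested at 50, 5 and 1 µM with equal DMSO in all reactions. Reactions were stopped in Laemmli buffer and run on SDS gel. Gels were Coomassie-stained, dried, autoradiographed and quantified by phosphorimaging as % remaining activity.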

Series [4] deals with MCF7. Briefly: Cytotoxicity against human MCF7 cells assessed as [3H]hypoxanthine incorporation. The format is cell-based. The gist of the method: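 MCF-7 cells were grown in DMEM with 2 mM L-glutamine and 10% FCS at 37 °C, 5% CO2. Exponential-phase cells were trypsinized and seeded at 200 000 cells/mL. After 24 h, the medium was replaced with fresh medium containing compound at 0.01–100 µg/mL. Viability was read by [3H]hypoxanthine incorporation, and IC50 was taken graphically from dose-response curves.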

In series [5] the test system is Plasmodium falciparum. Briefly: Inhibition of Plasmodium falciparum Pfnek1 at 1 uM. The gist of the method: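 Compounds were tested at 50, 5 and 1 µM with equal DMSO in all reactions. Reactions were stopped with Laemmli buffer and run on SDS-PAGE. Remaining activity (%) was quantified by autoradiography and phosphorimaging; no IC50 was determined.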
Series [6] has as its system Plasmodium falciparum. Briefly: Antiplasmodial activity against chloroquine-resistant Plasmodium falciparum FcB1 by [3H]hypoxanthine uptake. The series is classed as functional, organism-based. The gist of the method:
as §1

In series [7] the test system is Plasmodium falciparum. Briefly: Antiplasmodial activity against chloroquine-sensitive Plasmodium falciparum F32 by [3H]hypoxanthine uptake. The series is classed as functional, organism-based. The gist of the method: as §1
The nature of series [8]: Selectivity index ratio of IC50 for human MCF7 cells to IC50 for chloroquine-resistant Plasmodium falciparum FcM29. The format is functional. The method, boiled down:
as §2

A short description of series [9]: Toxicity in Plasmodium vinckei petteri infected CD mice (Mus musculus) assessed as mortality at 5 mg/kg/day, intraperitoneally measured on day 15. The series is classed as organism-based. Set-up: route intraperitoneal. As to conditions: in vivo, ip, read-out: INH. The gist of the method:
(§3)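 4-day suppressive test in female CD mice (20 ± 2 g) infected on day 0 with 10^6 parasitized red cells in RPMI. Groups of five were dosed intraperitoneally on days 0–3 at 5 or 20 mg/kg; reference dosing was 1 or 10 mg/kg, with RPMI-alone controls. Parasitaemia was counted on day-4 Giemsa tail-blood smears. Survival was followed for three additional weeks.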

Series [10] has as its system Plasmodium vinckei petteri. Briefly: Antiplasmodial activity as reduced parasitaemia at day 5 in Plasmodium vinckei petteri infected CD mice (Mus musculus) at 5 mg/kg/day intraperitoneal dose. The series is classed as functional. To be noted: ip, 120 h. The method, boiled down: (§4)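 Four-day suppressive test in female CD mice (20 ± 2 g), each infected on day 0 with 10^6 P. vinckei petteri-parasitized erythrocytes in RPMI. Groups of five received ip doses on days 0–3. Controls got RPMI alone. Parasitaemia was counted on Giemsa-stained tail-blood smears (≥5000 erythrocytes). % inhibition = (control − treated)/control × 100.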

A short description of series [11]: Toxicity in Plasmodium vinckei petteri infected CD mice (Mus musculus) assessed as mortality at 5 mg/kg/day, intraperitoneally measured on day 1. The series is classed as organism-based. Details: route intraperitoneal. As to conditions: in vivo, ip, read-out: INH. The gist of the method:
as §3

Series [12] can be described thus: Selectivity index ratio of IC50 for human MCF7 cells to IC50 for chloroquine-resistant Plasmodium falciparum FcB1. The series is classed as functional. The method, boiled down:
as §2

A short description of series [13]: Toxicity in Plasmodium vinckei petteri infected CD mice (Mus musculus) assessed as mortality at 20 mg/kg/day, intraperitoneally measured on day 15. The series is classed as organism-based. Details: route intraperitoneal. As to conditions: in vivo, ip, read-out: INH. The method, boiled down:
as §3

Series [14] is described as follows: Toxicity in Plasmodium vinckei petteri infected CD mice (Mus musculus) assessed as mortality at 5 mg/kg/day, […] measured on day 5. The series is classed as organism-based. To be noted: in vivo, read-out: INH.
Series [15] can be described thus: Toxicity in Plasmodium vinckei petteri infected CD mice (Mus musculus) assessed as mortality at 20 mg/kg/day, intraperitoneally measured on day 5. The series is classed as organism-based. Details: route intraperitoneal. To be noted: in vivo, ip, read-out: INH. The gist of the method:
as §3

Series [16] in a line: Toxicity in Plasmodium vinckei petteri infected CD mice (Mus musculus) assessed as mortality at 20 mg/kg/day, intraperitoneally measured on day 1. As to conditions: in vivo, ip, read-out: INH. Details: route intraperitoneal. The format is organism-based. The gist of the method:
as §3

Series [17] relates to Plasmodium vinckei petteri. Briefly: Antiplasmodial activity as reduced parasitaemia at day 5 in Plasmodium vinckei petteri infected CD mice (Mus musculus) at 20 mg/kg/day intraperitoneal dose. The format is functional. To be noted: ip, 120 h. The gist of the method:
as §4

Series [18] deals with Plasmodium vinckei petteri. Briefly: Antiplasmodial activity as reduced parasitaemia at day 5 in Plasmodium vinckei petteri infected CD mice (Mus musculus) at 10 mg/kg/day intraperitoneal dose. The series is classed as functional. As to conditions: ip, 120 h. The method, boiled down: as §4
In series [19] the test system is Plasmodium vinckei petteri. Briefly: Antiplasmodial activity as reduced parasitaemia at day 5 in Plasmodium vinckei petteri infected CD mice (Mus musculus) at 1 mg/kg/day intraperitoneal dose. As to conditions: ip, 120 h. The format is functional. The method, boiled down: as §4
Series [20] can be described thus: Toxicity in Plasmodium vinckei petteri infected CD mice (Mus musculus) assessed as mortality at 1 mg/kg/day, intraperitoneally measured on day 1. The format is organism-based. Set-up: route intraperitoneal. As to conditions: in vivo, ip, read-out: INH. The gist of the method:
as §3

Series [21] in a line: Toxicity in Plasmodium vinckei petteri infected CD mice (Mus musculus) assessed as mortality at 1 mg/kg/day, intraperitoneally measured on day 5. The series is classed as organism-based. Details: route intraperitoneal. To be noted: in vivo, ip, read-out: INH. The method, boiled down:
as §3

Series [22] in a line: Toxicity in Plasmodium vinckei petteri infected CD mice (Mus musculus) assessed as mortality at 10 mg/kg/day, intraperitoneally measured on day 5. The series is classed as organism-based. Set-up: route intraperitoneal. As to conditions: in vivo, ip, read-out: INH. The gist of the method:
as §3

Series [23] in a line: Toxicity in Plasmodium vinckei petteri infected CD mice (Mus musculus) assessed as mortality at 1 mg/kg/day, intraperitoneally measured on day 15. The series is classed as organism-based. Details: route intraperitoneal. To be noted: in vivo, ip, read-out: INH. The gist of the method:
as §3

A short description of series [24]: Toxicity in Plasmodium vinckei petteri infected CD mice (Mus musculus) assessed as mortality at 10 mg/kg/day, intraperitoneally measured on day 1. The format is organism-based. Details: route intraperitoneal. To be noted: in vivo, ip, read-out: INH. The method, boiled down:
as §3

The nature of series [25]: Toxicity in Plasmodium vinckei petteri infected CD mice (Mus musculus) assessed as mortality at 10 mg/kg/day, intraperitoneally measured on day 15. The series is classed as organism-based. Details: route intraperitoneal. To be noted: in vivo, ip, read-out: INH. The method, boiled down: as §3

One may read the IC50 as the midpoint of a concentration-inhibition curve. A word on the inhibition: it is how much of the control response was suppressed. A lower inhibition goes with a response near the control. As to `C[C@@]12CCC[C@]3(C)c4cc5c(O)ccc(O)c5cc4C(=O)[C@](O)(OC1)[C@H]23` [ALISIAQUINOL], the half-maximal inhibitory concentration (IC50) amounted to 7.9 µM in series [1], 1.7 µM in series [4], 6.4 µM in [6] and 9.9 µM in [7]. The “Ratio IC50” value in [2] was under 1. Further, the result in [3] was Active. In series [5], this compound returned an inhibition of 49%.

The inhibition in vivo is the relative decrease from the control value, in per cent. With `C[C@@]12CCC[C@]3(C)c4cc5c(cc4C(=O)[C@](O)(OC1)[C@H]23)C(=O)C=CC5=O` [ALISIAQUINONE A], the “Ratio IC50” value in [8] was determined as 4; in series [2] it was 4; in series [12] it was 5. Further, the IC50 in series [1] came to 8.5 µM; in [4] it was 36 µM; in series [6] it was 7.4 µM; in [7] it was 9.1 µM. Further, the mortality in [9] is 40%; in series [11], 0%; in series [13], 100%; in series [14], 0%; in [15], 100%; in series [16], 100%. In addition, in series [10], the inhibition in vivo at 5 mg/kg/day was 63%. In addition, in series [3], the result was Active. In [5], this compound gave an inhibition of 41%.

In the case of `COC1=CC(=O)c2cc3c(cc2C1=O)C(=O)[C@]1(O)OC[C@@]2(C)CCC[C@@]3(C)[C@@H]21` [ALISIAQUINONE B], the concentration for half-maximal inhibition (IC50) is 2.6 µM in series [1], 0.8 µM in series [4], 8.4 µM in [6] and 7.1 µM in series [7]. In addition, in [2], the “Ratio IC50” value was under 1.

Consider `C[C@@]12CCC[C@]3(C)c4cc5c(cc4C(=O)[C@](O)(OC1)[C@H]23)C(=O)C1=C(NCCS1(=O)=O)C5=O` [ALISIAQUINONE C], for which, in [17], the inhibition in vivo at 20 mg/kg/day came to 42%. In addition, the “Ratio IC50” value is recorded as 500 in series [8], 270 in series [2] and 200 in series [12]. Further, the IC50 is 0.08 µM in series [1], 41 µM in [4], 0.21 µM in series [6] and 0.15 µM in series [7]. In addition, the mortality in series [9] stood at 60%; in [11], 0%; in [13], 100%; in [14], 0%; in [15], 80%; in series [16], 60%. The same compound displayed an inhibition in vivo at 5 mg/kg/day in [10] of 36%. For the same compound, the outcome in [5] was inactive.

Compound `CCN(CC)CCCC(C)Nc1ccnc2cc(Cl)ccc12` (stereo not drawn) [CHLOROQUINE] showed an inhibition in vivo at 10 mg/kg/day in series [18] of 100%. In series [19], this compound gave an inhibition in vivo at 1 mg/kg/day of 0%. For the same compound, the mortality in [20] turned out to be 0%; in series [21], 0%; in [22], 0%; in [23] it was 100%; in series [24], 0%; in series [25], 0%. The concentration for half-maximal inhibition (IC50) in series [4] was determined as 12 µM.
